The record followed here is ChEMBL document CHEMBL2406979, “Antitumor activity of 2-hydroxycinnamaldehyde for human colon cancer cells through suppression of β-catenin signaling” (J Nat Prod, 2013).

Active and inactive are the calls of the source. The rule behind the calls is not given here.

This assay deals with HEK293. The experiment in a line: Inhibition of Wnt/beta-catenin (unknown origin) signaling pathway expressed in HEK293 cells assessed as inhibition of TCF4 transcriptional activity at 5 to 40 uM after 24 hrs by TOPflash reporter gene assay. The class given is cell-based. As to conditions: Homo sapiens. The method, boiled down:
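HEK293 cells seeded at 1.5 × 10^4 per well and cotransfected (Lipofectamine 2000) with TOPflash luciferase reporter 0.1 μg, Renilla 0.005 μg for normalization, pcDNA β-catenin 0.02 μg and TCF4 expression vector 0.004 μg to activate Wnt; 24 h later treated with compound or solvent for 24 h; dual luciferase read-out, Renilla-normalized, relative to vehicle; triplicate.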

Turning to `O=C/C=C/c1ccccc1`, the inhibition result was “Active”.
